Where a SMILES comes first, the peptide text is derived from it. Bridges are numbered along the chain shown (N, C = ends). The star is where a group is joined. DOTA = O=C(O)CN1CCN(CC(=O)O)CCN(CC(=O)*)CCN(CC(=O)O)CC1
Legend:
[1] = molecular target: integrin αvβ3 (Homo sapiens) (UniProt P06756); details: cited from earlier work
[2] = In vivo biodistribution study in U87MG tumor-bearing mice; details: female, athymic nude (nu/nu), mouse, iv, total radioactivity; for tissue uptake at 24 h: kidneys; for tissue to tissue ratio at 4 h: tumor / blood
Outline: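 Female athymic nu/nu mice with subcutaneous shoulder U87MG xenografts (2 × 10^7 cells; tumors ~8–10 mm) were anesthetized and given ~100 μCi of 64Cu-DOTA-labeled knottin peptide by tail vein, then sacrificed at 0.5, 1, 4 or 24 h. Tumor, blood, kidneys and other organs were weighed and gamma-counted against a tracer aliquot, giving %ID/g and tumor-to-organ ratios. Mean ± SD, ≥3 mice.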

U87MG cells = details: read-out: IC50, competition binding of 125I-echistatin on U87MG cells; cited from earlier work

integrin αvβ3 (Homo sapiens), sequence (P06756 31-1048, chain 1 of 2): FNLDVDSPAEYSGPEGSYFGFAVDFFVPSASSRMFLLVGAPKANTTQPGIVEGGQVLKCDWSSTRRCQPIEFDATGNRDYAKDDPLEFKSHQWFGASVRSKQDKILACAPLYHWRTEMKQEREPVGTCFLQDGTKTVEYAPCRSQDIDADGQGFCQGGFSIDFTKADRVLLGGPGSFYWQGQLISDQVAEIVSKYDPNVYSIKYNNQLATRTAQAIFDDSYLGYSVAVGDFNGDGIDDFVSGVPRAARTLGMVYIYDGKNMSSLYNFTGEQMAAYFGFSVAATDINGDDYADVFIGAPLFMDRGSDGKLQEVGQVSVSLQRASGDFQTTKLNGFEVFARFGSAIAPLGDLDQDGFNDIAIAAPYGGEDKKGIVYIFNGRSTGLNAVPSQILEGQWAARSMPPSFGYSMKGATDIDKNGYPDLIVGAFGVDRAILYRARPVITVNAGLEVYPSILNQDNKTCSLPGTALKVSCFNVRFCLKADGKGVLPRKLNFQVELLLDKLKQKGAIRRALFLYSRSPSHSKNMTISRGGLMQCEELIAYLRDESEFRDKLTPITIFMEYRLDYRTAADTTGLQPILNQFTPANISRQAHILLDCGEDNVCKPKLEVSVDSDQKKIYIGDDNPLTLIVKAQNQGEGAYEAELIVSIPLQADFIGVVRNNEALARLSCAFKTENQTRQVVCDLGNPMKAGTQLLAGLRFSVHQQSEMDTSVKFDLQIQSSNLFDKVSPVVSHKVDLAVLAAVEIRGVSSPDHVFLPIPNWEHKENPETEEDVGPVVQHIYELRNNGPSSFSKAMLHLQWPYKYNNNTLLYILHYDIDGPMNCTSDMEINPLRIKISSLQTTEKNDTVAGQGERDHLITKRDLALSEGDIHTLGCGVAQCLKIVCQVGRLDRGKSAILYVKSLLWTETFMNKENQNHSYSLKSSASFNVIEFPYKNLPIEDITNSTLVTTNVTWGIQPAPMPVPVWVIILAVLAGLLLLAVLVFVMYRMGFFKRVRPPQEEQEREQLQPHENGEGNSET
integrin αvβ3 (Homo sapiens), sequence (P05106 27-788, chain 2 of 2, further chain): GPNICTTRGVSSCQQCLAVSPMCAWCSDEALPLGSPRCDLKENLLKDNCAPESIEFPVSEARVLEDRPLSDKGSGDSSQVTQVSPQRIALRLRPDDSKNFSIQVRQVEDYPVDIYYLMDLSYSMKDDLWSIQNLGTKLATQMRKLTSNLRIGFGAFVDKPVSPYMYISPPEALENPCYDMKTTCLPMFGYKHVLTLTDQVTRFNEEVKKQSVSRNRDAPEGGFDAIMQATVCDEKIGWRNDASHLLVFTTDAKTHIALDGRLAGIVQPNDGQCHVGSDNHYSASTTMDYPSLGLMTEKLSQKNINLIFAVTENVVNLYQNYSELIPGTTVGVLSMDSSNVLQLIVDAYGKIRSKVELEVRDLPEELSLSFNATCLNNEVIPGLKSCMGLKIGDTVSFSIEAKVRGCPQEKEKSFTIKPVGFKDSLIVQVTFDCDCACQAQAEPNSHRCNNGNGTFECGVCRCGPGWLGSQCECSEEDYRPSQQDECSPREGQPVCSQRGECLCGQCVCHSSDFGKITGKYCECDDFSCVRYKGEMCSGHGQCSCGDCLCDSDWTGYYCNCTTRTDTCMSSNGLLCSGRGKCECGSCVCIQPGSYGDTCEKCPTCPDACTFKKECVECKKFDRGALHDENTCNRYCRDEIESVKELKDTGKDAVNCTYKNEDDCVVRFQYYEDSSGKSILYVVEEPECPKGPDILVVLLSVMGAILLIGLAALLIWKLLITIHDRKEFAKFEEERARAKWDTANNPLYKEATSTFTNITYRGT
Echistatin, sequence (P17347 131-179): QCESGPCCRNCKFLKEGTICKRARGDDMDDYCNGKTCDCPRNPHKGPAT

| Compound | Kd [1] [µM] | tissue uptake at 24 h [2] [%ID/g] | tissue to tissue ratio at 4 h [2] | IC50 (U87MG cells) [µM] |
| --- | --- | --- | --- | --- |
| Echistatin (from UniProt P17347) | 0.00036 |  |  |  |
| CC(C)C[C@@H]1NC(=O)[C@@H]2CSSC[C@@H](C(=O)NCC(N)=O)NC(=O)[C@H](Cc3ccccc3)NC(=O)CNC(=O)[C@H](CC(N)=O)NC(=O)[C@@H]3CCCN3C(=O)CNC(=O)[C@@H]3CSSC[C@H](NC(=O)[C@H]([C@@H](C)O)NC(=O)[C@H](CC(C)C)NC(=O)[C@@H]4CCCN4C(=O)[C@@H]4CCCN4C(=O)[C@H](CC(N)=O)NC(=O)[C@H](CC(=O)O)NC(=O)CNC(=O)[C@H](CCCNC(=N)N)NC(=O)[C@@H]4CCCN4C(=O)[C@H](CCCNC(=N)N)NC(=O)[C@@H]4CCCN4C(=O)[C@@H](NC(=O)CNC(=O)CN4CCN(CC(=O)O)CCN(CC(=O)O)CCN(CC(=O)O)CC4)CSSC[C@H](NC(=O)CNC(=O)[C@H](C)NC1=O)C(=O)N[C@@H](C(C)C)C(=O)N3)C(=O)N[C@@H](CO)C(=O)N[C@@H](CCC(N)=O)C(=O)N[C@@H](CC(=O)O)C(=O)N[C@@H](CO)C(=O)N[C@@H](CC(=O)O)C(=O)N2 [^64Cu-DOTA-2.5F, metal not drawn] ({DOTA}-GCPRPRGDNPPLTCSQDSDCLAGCVCGPNGFCG-NH2; disulfide 2-24, 14-26, 20-32) |  | 1.09 ± 0.15 | 42.3 ± 8.65 |  |
| CC(C)C[C@@H]1NC(=O)[C@@H]2CSSC[C@@H](C(=O)NCC(N)=O)NC(=O)[C@H](Cc3ccccc3)NC(=O)CNC(=O)[C@H](CC(N)=O)NC(=O)[C@@H]3CCCN3C(=O)CNC(=O)[C@@H]3CSSC[C@H](NC(=O)[C@H](CO)NC(=O)[C@H]([C@@H](C)O)NC(=O)[C@@H]4CCCN4C(=O)[C@H](C)NC(=O)[C@H](Cc4c[nH]c5ccccc45)NC(=O)[C@H](CC(=O)O)NC(=O)CNC(=O)[C@H](CCCNC(=N)N)NC(=O)CNC(=O)[C@H](CCC(N)=O)NC(=O)[C@@H]4CCCN4C(=O)[C@@H](NC(=O)CNC(=O)CN4CCN(CC(=O)O)CCN(CC(=O)O)CCN(CC(=O)O)CC4)CSSC[C@H](NC(=O)CNC(=O)[C@H](C)NC1=O)C(=O)N[C@@H](C(C)C)C(=O)N3)C(=O)N[C@@H](CO)C(=O)N[C@@H](CCC(N)=O)C(=O)N[C@@H](CC(=O)O)C(=O)N[C@@H](CO)C(=O)N[C@@H](CC(=O)O)C(=O)N2 [^64Cu-DOTA-2.5D, metal not drawn] ({DOTA}-GCPQGRGDWAPTSCSQDSDCLAGCVCGPNGFCG-NH2; disulfide 2-24, 14-26, 20-32; C-terminus assumed) |  | 1.25 ± 0.11 | 24.9 ± 2.62 |  |

— article PMC2833353 (Cancer research, 2009)
